From ChEMBL document CHEMBL1134384, “Development of new carboxylic acid-based MMP inhibitors derived from functionalized propargylglycines” (J Med Chem, 2001)
In brackets after ≈: the same amount, converted by molar mass.

Legend:
Stromelysin-1 = Stromelysin-1 (Homo sapiens, UniProt P08254); assay: Inhibitory activity against human matrix metalloprotease-3 (MMP-3) ([…])
Collagenase 3 [1] = biological target: T1, Collagenase 3 (Homo sapiens, UniProt P45452); assay: Inhibitory activity against human matrix metalloprotease-13 in quenched fluorescence assay at pH 7.4
[2] = biological target: 72 kDa type IV collagenase (Homo sapiens, UniProt P08253); assay: Inhibitory activity against matrix metalloprotease-2 (MMP-2) in quenched fluorescence assay at […]
72 kDa type IV collagenase, sequence (P08253 whole entry): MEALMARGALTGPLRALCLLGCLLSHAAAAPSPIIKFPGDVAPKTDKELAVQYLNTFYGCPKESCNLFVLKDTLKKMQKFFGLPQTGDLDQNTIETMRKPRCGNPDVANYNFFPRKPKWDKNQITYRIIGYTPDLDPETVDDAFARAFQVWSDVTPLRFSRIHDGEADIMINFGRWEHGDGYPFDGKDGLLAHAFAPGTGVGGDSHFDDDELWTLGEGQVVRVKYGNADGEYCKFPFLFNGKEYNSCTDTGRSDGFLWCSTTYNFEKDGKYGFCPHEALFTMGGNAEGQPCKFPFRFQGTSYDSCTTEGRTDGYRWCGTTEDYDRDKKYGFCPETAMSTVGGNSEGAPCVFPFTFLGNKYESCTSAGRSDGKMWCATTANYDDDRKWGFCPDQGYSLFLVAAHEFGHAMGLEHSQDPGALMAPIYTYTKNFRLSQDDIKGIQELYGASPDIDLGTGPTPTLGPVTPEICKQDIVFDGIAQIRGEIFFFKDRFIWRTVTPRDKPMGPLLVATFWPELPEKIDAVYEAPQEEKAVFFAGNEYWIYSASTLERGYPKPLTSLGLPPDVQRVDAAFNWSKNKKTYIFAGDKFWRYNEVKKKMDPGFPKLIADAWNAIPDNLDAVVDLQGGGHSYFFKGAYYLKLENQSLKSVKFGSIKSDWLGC
Outline: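 Full-length human recombinant proMMP-2 from CHO cells was activated with 1 mM APMA for 45 min and used at 1 nM final. Cleavage of 4 μM Mca-Pro-Leu-Gly-Leu-Dpa-Ala-Arg-NH₂ was followed at 25 °C in Tris pH 7.5/NaCl/CaCl₂/Brij-35 buffer, with fluorescence read kinetically for 30 min. IC50 came from 8 inhibitor concentrations.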

Interstitial collagenase = biological target: T2, Interstitial collagenase (Homo sapiens, UniProt P03956); assay: Inhibitory activity against human matrix metalloprotease-1 in quenched fluorescence assay at […]
T2 sequence (P03956 whole entry): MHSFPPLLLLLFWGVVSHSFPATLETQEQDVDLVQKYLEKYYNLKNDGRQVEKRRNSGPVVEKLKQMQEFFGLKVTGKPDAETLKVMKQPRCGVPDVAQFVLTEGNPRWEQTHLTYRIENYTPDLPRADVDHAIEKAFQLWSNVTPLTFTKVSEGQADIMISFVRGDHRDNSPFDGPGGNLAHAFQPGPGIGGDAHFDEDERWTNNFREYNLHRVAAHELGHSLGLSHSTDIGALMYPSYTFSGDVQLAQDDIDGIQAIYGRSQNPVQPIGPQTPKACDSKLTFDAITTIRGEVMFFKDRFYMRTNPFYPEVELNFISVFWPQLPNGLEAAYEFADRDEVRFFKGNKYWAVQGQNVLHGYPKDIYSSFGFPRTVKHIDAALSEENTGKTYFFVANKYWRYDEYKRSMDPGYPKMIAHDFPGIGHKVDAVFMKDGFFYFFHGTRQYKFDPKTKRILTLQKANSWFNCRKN
Outline: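 Quenched fluorescence assay using truncated human recombinant enzymes expressed in E. coli, at final concentrations of 8 nM for MMP-1 and 16 nM for MMP-3. Substrate was Mca-Pro-Leu-Gly-Leu-Dpa-Ala-Arg-NH₂ at 4 μM, at 25 °C, in 50 mM Tris pH 7.5, 0.2 M NaCl, 5 mM CaCl₂, 0.02% Brij-35. Fluorescence (ex 328/em 393 nm) was read kinetically for 30 min. Eight inhibitor concentrations were tested and IC50 was fitted from Vi/V0.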

[3] = Half life was determined in fasted rats using cassette dosing technique.; assay type: ADME, organism-based; conditions: rat, in vivo
Outline: (§1)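 Fasted rats (n = 3/4) received cassette doses of 4–5 compounds per experiment at 1–5 mg/kg of each inhibitor. Each study included a control compound previously characterized in a single-compound experiment, to validate the data set and detect problems such as saturation of elimination.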

[4] = Solubility was determined at a pH of […]; assay type: physicochemical; conditions: pH 7
[5] = Bioavailability in rat (fasted) using cassette dosing; assay type: ADME, organism-based; conditions: in vivo; outline: as §1
Collagenase 3 [6] = biological target: T1, Collagenase 3; assay: Inhibition of human matrix metalloprotease-13 at pH 7.4

Stromelysin-1, sequence (P08254 whole entry): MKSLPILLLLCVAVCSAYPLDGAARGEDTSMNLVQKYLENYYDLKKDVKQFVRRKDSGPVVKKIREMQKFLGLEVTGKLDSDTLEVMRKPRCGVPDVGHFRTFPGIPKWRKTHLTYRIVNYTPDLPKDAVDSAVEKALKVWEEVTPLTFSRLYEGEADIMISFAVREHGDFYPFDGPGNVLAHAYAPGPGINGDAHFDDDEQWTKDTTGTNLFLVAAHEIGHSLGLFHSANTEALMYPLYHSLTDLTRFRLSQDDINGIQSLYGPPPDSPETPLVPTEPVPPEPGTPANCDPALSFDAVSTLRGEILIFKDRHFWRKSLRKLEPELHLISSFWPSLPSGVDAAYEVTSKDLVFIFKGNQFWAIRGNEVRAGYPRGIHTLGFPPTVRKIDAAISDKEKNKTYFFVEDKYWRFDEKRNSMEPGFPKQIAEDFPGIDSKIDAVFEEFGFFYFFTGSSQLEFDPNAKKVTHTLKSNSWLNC

IC50 (Stromelysin-1) [µM]	IC50 (Collagenase 3 [1]) [µM]	IC50 [2] [µM]	IC50 (Interstitial collagenase) [µM]	half-life [3] [h]	solubility [4] [µg/mL]	bioavailability [5] [%]	IC50 (Collagenase 3 [6]) [µM]	SMILES
22.1	0.089	0.019	> 10	–	–	–	–	Cc1ccc(C#Cc2ccc(S(=O)(=O)NC(CC#Cc3ccccc3)C(=O)O)cc2)cc1 (configuration not stated)
> 10	> 10	2.77	> 10	–	–	–	–	COCC#CCC(NS(=O)(=O)c1ccc(NC(=O)N2CCOCC2)cc1)C(=O)O (configuration not stated)
4.36	0.035	0.009	> 10	0.7	20 (≈ 43.5 µM)	26	–	COc1ccc(C#Cc2ccc(S(=O)(=O)NC(CC#Cc3ccccc3)C(=O)O)cc2)cc1 (configuration not stated)
2.34	0.088	0.033	6.51	–	–	–	–	COCCOCOCC#CCC(NS(=O)(=O)c1ccc(-c2ccc(OC)cc2)cc1)C(=O)O (configuration not stated)
17.4	0.344	0.012	> 10	–	4400 (≈ 7990 µM)	–	–	O=C(Nc1ccc(S(=O)(=O)NC(CC#CCN2CCOCC2)C(=O)O)cc1)c1ccc(Br)cc1 (configuration not stated)
5.06	–	0.024	11.5	–	–	–	–	CSc1ccc(-c2ccc(S(=O)(=O)NC(CC#CCN3CCOCC3)C(=O)O)cc2)cc1 (configuration not stated)
6.6	–	0.028	–	3.6	151000 (≈ 313000 µM)	12	–	COc1ccc(C#Cc2ccc(S(=O)(=O)NC(CC#CCN3CCOCC3)C(=O)O)cc2)cc1 (configuration not stated)
2.28	0.021	0.012	2	1.7	20 (≈ 45.9 µM)	49	–	COc1ccc(-c2ccc(S(=O)(=O)NC(CC#Cc3ccccc3)C(=O)O)cc2)cc1 (configuration not stated)
8.9	0.231	0.175	5.6	–	–	–	–	O=C(O)C(CC#Cc1ccccc1)NS(=O)(=O)c1ccc(-c2ccc(F)cc2)cc1 (configuration not stated)
> 10	–	0.661	> 10	–	–	–	–	COc1ccc(-c2ccc(S(=O)(=O)NC(CC#CCN3CCN(C(=O)OC(C)(C)C)CC3)C(=O)O)cc2)cc1 (configuration not stated)
10.1	–	0.046	–	–	–	–	0.145	COc1ccc(C#Cc2ccc(S(=O)(=O)NC(CC#Cc3ccccc3)C(=O)O)s2)cc1 (configuration not stated)
> 10	–	0.1	> 10	–	–	–	–	COc1ccc(-c2ccc(S(=O)(=O)NC(CC#CCN3CCCC3)C(=O)O)cc2)cc1 (configuration not stated)
3.4	0.016	0.006	0.631	–	–	–	–	CSc1ccc(-c2ccc(S(=O)(=O)NC(CC#Cc3ccccc3)C(=O)O)cc2)cc1 (configuration not stated)
1.32	–	0.02	3.25	–	30 (≈ 67.9 µM)	–	–	COc1ccc(-c2ccc(S(=O)(=O)NC(CC#Cc3ccccc3)C(=O)O)s2)cc1 (configuration not stated)
3.57	0.127	0.006	> 10	–	–	–	–	O=C(Nc1ccc(S(=O)(=O)NC(CC#Cc2ccccc2)C(=O)O)cc1)c1ccc(Cl)cc1 (configuration not stated)
5.1	0.033	0.008	3.4	–	120 (≈ 249 µM)	–	–	CO[C@H](C#Cc1ccccc1)C(NS(=O)(=O)c1ccc(-c2ccc(SC)cc2)cc1)C(=O)O (some centres not stated)
4.56	2.15	1.47	> 10	–	–	–	–	O=C(O)C(CC#Cc1ccccc1)NS(=O)(=O)c1ccc(-c2ccc(Oc3ccccc3)cc2)cc1 (configuration not stated)
14.6	–	0.158	> 10	–	–	–	–	COc1ccc(-c2ccc(S(=O)(=O)NC(CC#Cc3ccc(N4CCOCC4)cc3)C(=O)O)cc2)cc1 (configuration not stated)

IC50 (Stromelysin-1) [µM]	IC50 (Collagenase 3 [1]) [µM]	IC50 [2] [µM]	IC50 (Interstitial collagenase) [µM]	half-life [3] [h]	solubility [4] [µg/mL]	bioavailability [5] [%]	IC50 (Collagenase 3 [6]) [µM]	SMILES
10.7	–	0.104	13.7	–	–	–	–	COc1ccc(-c2ccc(S(=O)(=O)NC(CC#CCN3CCOCC3)C(=O)O)cc2)cc1 (configuration not stated)
3.33	0.147	0.017	24.8	–	12000 (≈ 26500 µM)	–	–	COCC#CCC(NS(=O)(=O)c1ccc(-c2ccc(Br)cc2)cc1)C(=O)O (configuration not stated)
4.56	2.15	1.48	> 10	–	–	–	–	O=C(O)C(CC#Cc1ccccc1)NS(=O)(=O)c1ccc(Oc2ccccc2)cc1 (configuration not stated)
9	–	0.008	> 10	–	3200 (≈ 7170 µM)	–	–	COCC#CCC(NS(=O)(=O)c1ccc(NC(=O)c2ccc(OC)cc2)cc1)C(=O)O (configuration not stated)
> 10	–	0.547	> 10	–	–	–	–	COc1ccc(-c2ccc(S(=O)(=O)NC(CC#CCN3CCN(c4ccccc4)CC3)C(=O)O)cc2)cc1 (configuration not stated)
> 10	> 10	> 10	> 10	–	–	–	–	COc1ccc(S(=O)(=O)c2csc(S(=O)(=O)NC(CC#Cc3ccccc3)C(=O)O)c2)cc1 (configuration not stated)
3.7	0.081	0.031	4.2	–	–	–	–	COc1ccc(-c2ccc(S(=O)(=O)NC(C(=O)O)[C@@H](C#Cc3ccccc3)OC)cc2)cc1 (some centres not stated)
> 10	–	0.297	> 10	–	–	–	–	O=C(O)C(CC#CCN1CCOCC1)NS(=O)(=O)c1ccc(-c2ccccc2)cc1 (configuration not stated)
> 10	16.9	0.567	> 10	–	–	–	–	COCC#CCC(NS(=O)(=O)c1ccc(NC(=O)N2CCCC2)cc1)C(=O)O (configuration not stated)
16.3	–	0.087	–	–	–	–	–	O=C(O)C(CC#Cc1ccccc1)NS(=O)(=O)c1ccc(/N=N/c2ccccc2)cc1 (configuration not stated)
–	0.076	0.02	6.15	–	5800 (≈ 14400 µM)	–	–	COCC#CCC(NS(=O)(=O)c1ccc(-c2ccc(OC)cc2)cc1)C(=O)O (configuration not stated)
> 10	> 10	> 10	> 10	–	–	–	–	COc1ccc(S(=O)(=O)c2ccc(S(=O)(=O)NC(CC#Cc3ccccc3)C(=O)O)s2)cc1 (configuration not stated)
2.43	0.05	0.026	> 10	–	–	–	–	COCCOc1ccc(-c2ccc(S(=O)(=O)NC(CC#Cc3ccccc3)C(=O)O)cc2)cc1 (configuration not stated)
> 10	–	1.16	> 10	–	–	–	–	COc1ccc(-c2ccc(S(=O)(=O)NC(CC#CCN3CCN(S(C)(=O)=O)CC3)C(=O)O)cc2)cc1 (configuration not stated)
3.92	0.226	0.009	> 10	–	410 (≈ 806 µM)	–	–	COc1ccc(C(=O)Nc2ccc(S(=O)(=O)NC(CC#CCOc3ccccc3)C(=O)O)cc2)cc1 (configuration not stated)
> 10	3.05	0.38	> 10	–	–	–	–	O=C(O)C(CC#CCN1CCCC1)NS(=O)(=O)c1ccc(-c2ccccc2)cc1 (configuration not stated)
15.4	2.04	–	–	–	–	–	–	CCCCOc1ccc(S(=O)(=O)NC(CC#Cc2ccccc2)C(=O)O)cc1 (configuration not stated)
–	> 1.6	2.39	> 10	–	–	–	–	CCOc1cccc(-c2ccc(S(=O)(=O)NC(CC#Cc3ccccc3)C(=O)O)cc2)c1 (configuration not stated)

SMILES	IC50 (Stromelysin-1) [µM]	IC50 (Collagenase 3 [1]) [µM]	IC50 [2] [µM]	IC50 (Interstitial collagenase) [µM]	half-life [3] [h]	solubility [4] [µg/mL]	bioavailability [5] [%]	IC50 (Collagenase 3 [6]) [µM]
COc1ccc(-c2ccc(S(=O)(=O)NC(CC#Cc3cccc(N4CCOCC4)c3)C(=O)O)cc2)cc1 (configuration not stated)	3.52	0.024	0.016	3.66	0.1	580 (≈ 1110 µM)	7	–
COCC#CCC(NS(=O)(=O)c1ccc(NC(=O)c2ccc(Br)cc2)cc1)C(=O)O (configuration not stated)	8.62	0.27	0.006	> 10	–	–	–	–
O=C(O)C(CC#Cc1ccccc1)NS(=O)(=O)c1ccc(-c2ccc3c(c2)OCO3)cc1 (configuration not stated)	5.44	0.104	0.029	10.3	–	80 (≈ 178 µM)	–	–
O=C(Nc1ccc(S(=O)(=O)NC(CC#CCOc2ccccc2)C(=O)O)cc1)c1ccc(Br)cc1 (configuration not stated)	2.85	–	0.009	> 10	–	50 (≈ 89.7 µM)	–	–
O=C(O)C(CC#CCOc1ccccc1)NS(=O)(=O)c1ccc(-c2ccc(Br)cc2)cc1 (configuration not stated)	1.81	0.254	0.023	> 10	–	–	–	–
COc1ccc(-c2ccc(S(=O)(=O)NC(CC#CCc3ccccc3)C(=O)O)cc2)cc1 (configuration not stated)	0.777	0.022	0.033	3.34	–	–	–	–
O=C(O)C(CC#Cc1ccccc1)NS(=O)(=O)c1ccc(-c2ccc(-c3ccccc3)cc2)cc1 (configuration not stated)	> 10	0.059	0.029	> 10	–	–	–	–
COc1ccc(-c2ccc(S(=O)(=O)NC(C(=O)O)[C@@H](C#Cc3ccccc3)OCc3ccccc3)cc2)cc1 (some centres not stated)	4.27	0.014	0.008	> 10	–	–	–	–
